Converted amounts (≈) assume the structure as drawn.
Tests used:
Type in all cases: functional
Staphylococcus aureus = assay: Antibacterial activity against Staphylococcus aureus ATCC 6538 after 24 hrs by MTT assay; details: ATCC 6538, 24 h
Method in brief: (§1)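 Broth microdilution MIC in MH medium; compounds from 50 mg/mL DMSO stock serially diluted in medium in microtitration plates. Inoculum about 10⁵ cfu/mL; incubated at 37 °C for 24 h. MIC read visually, then PBS containing 2 mg MTT/mL added per well; after 12 h further incubation at room temperature, OD read at 550 nm.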

Candida albicans = assay: Antifungal activity against Candida albicans ATCC 10231 after 48 hrs by MTT assay; details: ATCC 10231, 48 h
Method in brief: (§2)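 MIC determined by serial dilution in RPMI-1640 medium in microtitration plates, compounds from 50 mg/mL DMSO stock. Fungal suspension about 10⁵ cfu/mL, incubated at 37 °C for 48 h. Visual MIC reading followed by addition of PBS with 2 mg MTT/mL; OD at 550 nm measured after 12 h at room temperature.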

Pseudomonas fluorescens = assay: Antibacterial activity against Pseudomonas fluorescens ATCC 13525 after 24 hrs by MTT assay; details: ATCC 13525, 24 h; method in brief: as §1
Aspergillus niger = assay: Antifungal activity against Aspergillus niger ATCC 16404 after 48 hrs by MTT assay; details: ATCC 16404, 48 h; method in brief: as §2
Trichophyton rubrum = assay: Antifungal activity against Trichophyton rubrum ATCC 10218 after 48 hrs by MTT assay; details: ATCC 10218, 48 h; method in brief: as §2
Bacillus subtilis = assay: Antibacterial activity against Bacillus subtilis ATCC 6633 after 24 hrs by MTT assay; details: ATCC 6633, 24 h; method in brief: as §1
Escherichia coli = assay: Antibacterial activity against Escherichia coli ATCC 35218 after 24 hrs by MTT assay; details: ATCC 35218, 24 h; method in brief: as §1

Row | Compound | MIC (Staphylococcus aureus) [µg/mL] | MIC (Candida albicans) [µg/mL] | MIC (Pseudomonas fluorescens) [µg/mL] | MIC (Aspergillus niger) [µg/mL] | MIC (Trichophyton rubrum) [µg/mL] | MIC (Bacillus subtilis) [µg/mL] | MIC (Escherichia coli) [µg/mL]
1 | CCOC(=O)/C(=C/Nc1ccc(O)cc1)c1ccc(Cl)cc1 | 0.5 (≈ 1.57 µM) | > 50 | 1.5 (≈ 4.72 µM) | > 50 | > 50 | > 50 | > 50
2 | CCOC(=O)/C(=C/Nc1cc(F)cc(F)c1)c1ccc(Cl)cc1 | 1.9 (≈ 5.63 µM) | > 50 | 31.5 (≈ 93.3 µM) | > 50 | > 50 | 48.2 (≈ 143 µM) | 13.5 (≈ 40 µM)
3 | CC(=O)N1CCN(c2ccc(OCC3COC(Cn4ccnc4)(c4ccc(Cl)cc4Cl)O3)cc2)CC1 (stereo unspecified) [KETOCONAZOLE] | – | 3.9 (≈ 7.34 µM) | – | 7.8 (≈ 14.7 µM) | 3.9 (≈ 7.34 µM) | – | –
4 | CCOC(=O)/C(=C\Nc1ccc(F)cc1)c1ccc(Cl)cc1 | > 50 | > 50 | > 50 | > 50 | > 50 | 49.8 (≈ 156 µM) | 43.4 (≈ 136 µM)
5 | CCOC(=O)/C(=C/Nc1ccccc1F)c1ccc(Cl)cc1 | 41.2 (≈ 129 µM) | > 50 | > 50 | > 50 | > 50 | > 50 | > 50
6 | CCOC(=O)/C(=C/N1CCCc2ccccc21)c1ccc(Cl)cc1 | > 50 | > 50 | 38.5 (≈ 113 µM) | > 50 | > 50 | > 50 | > 50
7 | CCOC(=O)/C(=C/Nc1cc(Br)c(OC)c(Br)c1)c1ccc(Cl)cc1 | 2.2 (≈ 4.49 µM) | > 50 | 6.1 (≈ 12.5 µM) | > 50 | > 50 | > 50 | > 50
8 | CCOC(=O)/C(=C\Nc1cc(OC)cc(OC)c1)c1ccc(Cl)cc1 | > 50 | > 50 | 36.3 (≈ 100 µM) | > 50 | > 50 | > 50 | > 50
9 | CCOC(=O)/C(=C\Nc1cc(Cl)cc(Cl)c1)c1ccc(Cl)cc1 | > 50 | > 50 | > 50 | > 50 | > 50 | > 50 | > 50
10 | CCOC(=O)/C(=C\Nc1cc(F)cc(F)c1)c1ccc(Cl)cc1 | > 50 | > 50 | > 50 | > 50 | > 50 | > 50 | > 50
11 | CCOC(=O)/C(=C/Nc1cc(Cl)cc(Cl)c1)c1ccc(Cl)cc1 | 1.1 (≈ 2.97 µM) | > 50 | 25.7 (≈ 69.3 µM) | > 50 | > 50 | > 50 | > 50
12 | CCOC(=O)/C(=C\Nc1ccc(Cl)cc1Cl)c1ccc(Cl)cc1 | > 50 | > 50 | > 50 | > 50 | > 50 | > 50 | > 50
13 | CC1(C)S[C@@H]2[C@H](NC(=O)Cc3ccccc3)C(=O)N2[C@H]1C(=O)O [PENICILLIN G] | 2 (≈ 5.98 µM) | – | – | – | – | 0.78 (≈ 2.33 µM) | –
14 | CCOC(=O)/C(=C/N1CCCc2ccccc21)c1ccc(OC)cc1 | > 50 | > 50 | 41.5 (≈ 123 µM) | > 50 | > 50 | > 50 | > 50
15 | CCOC(=O)/C(=C\Nc1cc(Br)c(OCc2ccccc2)c(Br)c1)c1ccc(Cl)cc1 | > 50 | > 50 | > 50 | > 50 | > 50 | > 50 | > 50
16 | CCOC(=O)/C(=C/Nc1ccc(Cl)cc1Cl)c1ccc(Cl)cc1 | 12.3 (≈ 33.2 µM) | > 50 | 7.1 (≈ 19.2 µM) | > 50 | > 50 | > 50 | > 50
17 | NC[C@H]1O[C@H](O[C@H]2[C@H](O)[C@@H](O[C@H]3O[C@H](CO)[C@@H](O)[C@H](N)[C@H]3O)[C@H](N)C[C@@H]2N)[C@H](O)[C@@H](O)[C@@H]1O [KANAMYCIN] | 1 (≈ 2.06 µM) | – | 3.9 (≈ 8.05 µM) | – | – | 0.39 (≈ 0.805 µM) | 3.9 (≈ 8.05 µM)

Now from value to compound:

Row | MIC (Staphylococcus aureus) [µg/mL] | MIC (Candida albicans) [µg/mL] | MIC (Pseudomonas fluorescens) [µg/mL] | MIC (Aspergillus niger) [µg/mL] | MIC (Trichophyton rubrum) [µg/mL] | MIC (Bacillus subtilis) [µg/mL] | MIC (Escherichia coli) [µg/mL] | Compound
18 | 40.9 (≈ 121 µM) | > 50 | > 50 | > 50 | > 50 | > 50 | 48 (≈ 142 µM) | CCOC(=O)/C(=C/Nc1ccc(F)cc1F)c1ccc(Cl)cc1
19 | 35.6 (≈ 111 µM) | > 50 | > 50 | > 50 | > 50 | > 50 | > 50 | CCOC(=O)/C(=C/Nc1ccc(F)cc1)c1ccc(Cl)cc1
20 | 1 (≈ 2.1 µM) | > 50 | 3.7 (≈ 7.78 µM) | > 50 | > 50 | > 50 | > 50 | CCOC(=O)/C(=C/Nc1cc(Br)c(O)c(Br)c1)c1ccc(Cl)cc1
21 | 44.9 (≈ 141 µM) | > 50 | 13.1 (≈ 41.2 µM) | > 50 | > 50 | > 50 | 38.9 (≈ 122 µM) | CCOC(=O)/C(=C\Nc1ccc(O)cc1)c1ccc(Cl)cc1
22 | 0.9 (≈ 2.49 µM) | > 50 | 1.6 (≈ 4.42 µM) | > 50 | > 50 | > 50 | > 50 | CCOC(=O)/C(=C/Nc1cc(OC)cc(OC)c1)c1ccc(Cl)cc1
23 | > 50 | > 50 | 46 (≈ 144 µM) | > 50 | > 50 | 46.6 (≈ 146 µM) | > 50 | CCOC(=O)/C(=C\Nc1ccccc1F)c1ccc(Cl)cc1
24 | > 50 | > 50 | > 50 | > 50 | > 50 | > 50 | 47.3 (≈ 140 µM) | CCOC(=O)/C(=C\Nc1ccc(F)cc1F)c1ccc(Cl)cc1
25 | 8.2 (≈ 17.8 µM) | > 50 | 4.5 (≈ 9.79 µM) | > 50 | > 50 | > 50 | > 50 | CCOC(=O)/C(=C/Nc1ccc(Br)cc1Br)c1ccc(Cl)cc1
26 | 47.7 (≈ 97.4 µM) | > 50 | 48.1 (≈ 98.2 µM) | > 50 | > 50 | 43.3 (≈ 88.4 µM) | 48.6 (≈ 99.3 µM) | CCOC(=O)/C(=C\Nc1cc(Br)c(OC)c(Br)c1)c1ccc(Cl)cc1
27 | 3.4 (≈ 6.01 µM) | > 50 | 8.5 (≈ 15 µM) | > 50 | > 50 | > 50 | > 50 | CCOC(=O)/C(=C/Nc1cc(Br)c(OCc2ccccc2)c(Br)c1)c1ccc(Cl)cc1
28 | 32.1 (≈ 69.8 µM) | > 50 | 23.8 (≈ 51.8 µM) | > 50 | > 50 | > 50 | > 50 | CCOC(=O)/C(=C\Nc1ccc(Br)cc1Br)c1ccc(Cl)cc1
29 | 33.5 (≈ 70.4 µM) | > 50 | > 50 | > 50 | > 50 | > 50 | > 50 | CCOC(=O)/C(=C\Nc1cc(Br)c(O)c(Br)c1)c1ccc(Cl)cc1
